5-HT1A blocker – 5-HT1a (human) receptor antagonism. P08908. CHO 5-HT1a Ga15 NFAT-bla reporter, antagonist mode. inhibition, % at 10 µM. hit rate 0.68% among 62,000. AID 612;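 active means inhibition above the mean of all tested compounds plus 3 SD, cut at about 43% in these data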;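 further: receptor stimulated by 5-CT agonist at 100 nM near EC80; beta-lactamase reporter measured by ratiometric fluorescence of a cleavable substrate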
S1P3 agonist – agonists of human S1P3 receptor; S1P3 NFAT-BLA reporter cells, agonism, FRET ratio; relative to 1 µM S1P, basal subtracted; activation, % at 4.5 µM; hit rate 0.1% among 60,000; AID 373;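 active means activation above the screen-wide mean plus 3 SD, cut at about 4.5% in these data, passing the limit was not always enough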
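material = human S1P3 NFAT-BLA reporter CHO cells | schedule = 4 h compound at 37 °C, 2 h substrate at RT | measured by = fluorescent BLA substrate, ex 405 nm, em 460/535 nm ratio | controls = 1 µM S1P reference | replication = primary once, confirmation triplicate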
S1P1 ag-PAM – S1P1 (human) agonism or agonism potentiation. AID 449. P21453. activation, % at 9.5 µM. S1P1 CRE-bla cells, forskolin, beta-lactamase FRET, potentiator mode; S1P1 agonist co-added at EC20, 2 nM; 100% = saturating reference agonist, 0% = basal. hit rate 0.57% among 56,000;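 active means activation above a cutoff set at the mean activation of all tested compounds plus 3 SD, cut at about 54% in these data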;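 further: forskolin at 4 µM as EC80 and the EC20 agonist is SEW2871; 100% = SEW2871 at its EC100 plus forskolin at EC80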
Target sequence (P21453 whole entry, looked up): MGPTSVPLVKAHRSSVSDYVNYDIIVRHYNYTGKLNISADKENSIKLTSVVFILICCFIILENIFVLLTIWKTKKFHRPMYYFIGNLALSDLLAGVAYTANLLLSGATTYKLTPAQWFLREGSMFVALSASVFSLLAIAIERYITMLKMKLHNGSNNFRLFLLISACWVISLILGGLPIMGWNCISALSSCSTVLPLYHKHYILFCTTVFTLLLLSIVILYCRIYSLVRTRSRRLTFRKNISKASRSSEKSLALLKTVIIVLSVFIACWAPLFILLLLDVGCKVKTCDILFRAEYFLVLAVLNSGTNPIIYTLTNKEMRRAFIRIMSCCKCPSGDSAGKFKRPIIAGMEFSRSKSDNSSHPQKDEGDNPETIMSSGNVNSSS
5HT1a ag – 5-HT1a (human) receptor agonism; hit rate 0.56% among 65,000; AID 567; activation, % at 10 µM; P08908; CHO 5-HT1a Ga15 NFAT-bla reporter, FRET ratio; 0% basal, 100% maximal reference agonist;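 active means activation above the screen-wide mean activation plus 3 SD, cut at about 19% in these data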;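 further: 0% = DMSO wells and 100% = 5-CT at EC100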
HTR1E agonist – activates the human 5-HT1E serotonin receptor; activation, % at 6 µM; CHO 5-HT1E Ga15 NFAT-bla reporter, FRET; 0% DMSO wells, 100% control agonist wells; hit rate 0.69% among 65,000; P28566; AID 574;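 active means activation above a set limit, the screen-wide mean activation plus 3 SD, cut at about 8.5% in these data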;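 further: 100% = positive control agonist at 1 µM giving full maximal response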
5HT1E antag – 5-HT1E (human) receptor antagonism; hit rate 0.99% among 65,000; P28566; CHO 5-HT1E Ga15 NFAT-bla reporter, FRET, antagonist; AID 571; inhibition, % at 6 µM;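 active means inhibition above a set limit, the mean inhibition across every tested compound plus 3 SD, cut at about 29% in these data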;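 further: signal is the 460 over 535 nm emission ratio of beta-lactamase substrate; 0% = agonist plus DMSO wells and 100% = wells without agonist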
An asterisk follows results filed as active. In the library only some 3% were active in any assay of this set; here they are far more common.

For CC(C)(C)NC(=O)C(c1ccco1)N(C(=O)Cn1nnc(-c2ccc(F)cc2)n1)c1cccc(F)c1 (stereo not given) the results were 5-HT1A blocker -2.7, S1P3 agonist -0.8, S1P1 ag-PAM -6.8, 5HT1a ag -0.5, HTR1E agonist 10.0* and 5HT1E antag 7.7.
`CCn1c(Cc2ccccc2)nnc1SCC(=O)Nc1ccc(N2CCOCC2)c(Cl)c1` gave 5-HT1A blocker -4.5, S1P3 agonist -1.3, 5HT1a ag 0.6, HTR1E agonist 0.9 and 5HT1E antag -0.3.
COc1ccc(-c2noc(-c3cc(C)cc(C)c3)n2)cc1OC was read as 5-HT1A blocker 6.0, S1P3 agonist 0.1, S1P1 ag-PAM 105.6*, 5HT1a ag -1.5, HTR1E agonist 0.2 and 5HT1E antag -7.0.
For CCN(Cc1ccccc1)C(c1cccc(C#N)c1)c1nnnn1C(C)(C)C (stereo not given) the results were 5-HT1A blocker 44.2*, S1P3 agonist -0.9, S1P1 ag-PAM 14.6, 5HT1a ag 0.7, HTR1E agonist -1.0 and 5HT1E antag 7.4.
Screening Cc1cnn(C(=O)c2oc3ccccc3c2C)c1 returned 5-HT1A blocker -2.7, S1P3 agonist -1.4, S1P1 ag-PAM -16.2, 5HT1a ag -1.1, HTR1E agonist -0.9 and 5HT1E antag -4.8.
CC1(C)CC(=O)C(C=Nc2cccnc2)=C(O)C1 was read as 5-HT1A blocker 34.4, S1P3 agonist -1.9, S1P1 ag-PAM -6.7, 5HT1a ag 0.3, HTR1E agonist 0.4 and 5HT1E antag 32.8*.
Screening CC(C)NCC(O)COc1cccc2[nH]ccc12 (stereo not given) returned S1P3 agonist -2.3, S1P1 ag-PAM 6.5, 5HT1a ag 1.1, HTR1E agonist 8.7* and 5HT1E antag -6.9.
OC1CCCN(c2c3c(nc4cc(-c5cccc(Cl)c5)nn24)CCC3)C1 (stereo not given) was read as 5-HT1A blocker 7.3, 5HT1a ag 1.1, HTR1E agonist -0.7 and 5HT1E antag 38.2*.
For Cc1nc(N)[nH]c(=O)c1CCC(=O)OCC(C)C the results were 5-HT1A blocker -7.7, S1P3 agonist 0.2, S1P1 ag-PAM -11.1, 5HT1a ag -4.5, HTR1E agonist 1.7 and 5HT1E antag 1.7.
Screening CCOC(=O)CCS(=O)(=O)c1nc(-c2ccccc2)cc(C(F)(F)F)n1 returned 5-HT1A blocker 86.3*, S1P3 agonist -1.3, 5HT1a ag -0.2, HTR1E agonist 1.4 and 5HT1E antag 54.3*.
Screening Nc1nonc1C(=O)NCCNCc1cc(Br)ccc1OCc1ccccc1F returned 5-HT1A blocker 51.9*, S1P3 agonist -2.4, S1P1 ag-PAM 77.9*, 5HT1a ag -1.1, HTR1E agonist 0.4 and 5HT1E antag 12.1.
Screening CCN(C(=O)CCN1C(=O)c2ccccc2C1=O)C1CCCCC1 returned 5-HT1A blocker -4.2, S1P3 agonist -0.9, S1P1 ag-PAM -3.4, 5HT1a ag -1.7, HTR1E agonist 0.8 and 5HT1E antag 0.9.
For CC(C)(C)OC(=O)N[C@@H](Cc1ccccc1)c1nnc(S(=O)(=O)Cc2cccc(F)c2)o1 the results were 5-HT1A blocker 67.3*, S1P3 agonist -0.9, S1P1 ag-PAM 69.8*, 5HT1a ag -2.5, HTR1E agonist 1.1 and 5HT1E antag 45.9*.
O=C(CSc1nnc(Cc2cc(=O)[nH]c(=O)[nH]2)n1-c1ccc(F)cc1)N1CCCCC1 was read as 5-HT1A blocker 7.9, S1P3 agonist 0.2, S1P1 ag-PAM -24.4, 5HT1a ag -1.3, HTR1E agonist 1.1 and 5HT1E antag -8.6.
Screening Cn1c(SCC(=O)Nc2ccc(N3CCOCC3)c(Cl)c2)nnc1-c1ccccc1 returned 5-HT1A blocker -2.4, S1P3 agonist -1.2, S1P1 ag-PAM 89.2*, 5HT1a ag -1.0, HTR1E agonist -0.7 and 5HT1E antag -11.8.
Screening Cc1cc(N2CCOCC2)nc(SCC(=O)c2ccccc2)n1 returned 5-HT1A blocker -5.8, 5HT1a ag 1.9, HTR1E agonist 0.0 and 5HT1E antag 1.8.
`Cc1cccc(N2CCN(C(=O)Cc3c(C(=O)O)[nH]c4ccc(Cl)cc34)CC2)c1C` gave 5-HT1A blocker -3.5, S1P3 agonist -0.7, S1P1 ag-PAM -61.1, 5HT1a ag -2.6, HTR1E agonist 59.5* and 5HT1E antag -4.5.
`O=c1[nH]c2ccc(S(=O)(=O)N3CCN(C4CCCCC4)CC3)cc2[nH]c1=O` gave 5-HT1A blocker -6.9, S1P3 agonist -0.4, S1P1 ag-PAM -0.9, 5HT1a ag -2.5, HTR1E agonist -0.3 and 5HT1E antag -6.0.
For COc1cc(NC(=O)c2ccco2)c(OC)cc1NC(=O)CSc1nnc(-c2cccs2)n1C the results were 5-HT1A blocker -1.5, S1P3 agonist -0.3, S1P1 ag-PAM -18.5, 5HT1a ag -0.2, HTR1E agonist 0.6 and 5HT1E antag 14.6.
Nc1cc(C(=O)O)ccc1Nc1ccc(F)c(F)c1 was read as 5-HT1A blocker -6.0, S1P3 agonist -1.0, S1P1 ag-PAM -0.8, 5HT1a ag -1.7, HTR1E agonist 33.2* and 5HT1E antag -8.3.
Screening CCOC(=O)Nc1ccc2c(c1)Nc1ccccc1S2 returned 5-HT1A blocker 17.7, S1P3 agonist -2.2, S1P1 ag-PAM 29.2, 5HT1a ag -5.5, HTR1E agonist 1.4 and 5HT1E antag 20.4.
Screening CCCc1cc(C(=O)N2CCN(C(c3ccccc3)c3ccccc3)CC2)no1 returned 5-HT1A blocker 6.6, S1P3 agonist -1.0, S1P1 ag-PAM 66.3, 5HT1a ag -0.4, HTR1E agonist -0.5 and 5HT1E antag 5.1.
For O=C(Nc1nc(-c2ccco2)c(-c2ccco2)s1)C1CC(=O)N(c2ccc3c(c2)OCCO3)C1 (stereo not given) the results were 5-HT1A blocker -21.1, 5HT1a ag -1.6, HTR1E agonist 1.0 and 5HT1E antag -4.9.
For Cc1nnc(NC(=O)c2cc3n(n2)C(C(F)(F)F)CC(C2CC2)N3)s1 (stereo not given) the results were 5-HT1A blocker -3.0, S1P3 agonist -0.4, S1P1 ag-PAM 35.2, 5HT1a ag -0.3, HTR1E agonist -0.4 and 5HT1E antag 6.5.
Nc1nc2c3ccccc3nc(Cc3ccccc3)n2n1 was read as 5-HT1A blocker -11.0, S1P3 agonist -0.1, S1P1 ag-PAM -35.0, 5HT1a ag -1.3, HTR1E agonist 0.4 and 5HT1E antag 8.6.
For Brc1ccc(C2=Nn3c(nnc3-c3cccnc3)SC2)s1 the results were 5-HT1A blocker -15.0, S1P3 agonist -0.2, S1P1 ag-PAM 6.2, 5HT1a ag -2.3, HTR1E agonist 0.4 and 5HT1E antag 2.4.
O=C(C1CCC1)N1CCc2cc(S(=O)(=O)Nc3ccc4c(c3)OCCO4)ccc21 was read as 5-HT1A blocker 8.8, S1P3 agonist -0.7, S1P1 ag-PAM 114.8*, 5HT1a ag -4.3, HTR1E agonist 0.0 and 5HT1E antag 9.3.
